BindingDB's records for doi:10.1021/acs.jmedchem.5b00686 (University of Hawaii At Hilo, 2015)

Target: Signal transducer and activator of transcription 3 (Homo sapiens, UniProt P40763)
Test: Inhibition of Stat3 dimer DNA binding activity in human U373MG cells nuclear extract after 1.5 hrs by EMSA using radiolabeled probe hSIE
Outline: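 Sub-confluent U251MG or U373MG cells treated with compound (5 μM for 0–24 h, or 0–5 μM for 1.5 h). Stat3:DNA bands scanned, quantified and plotted against concentration to derive IC50. Controls were 0.025% DMSO.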

Chain of Signal transducer and activator of transcription 3 (P40763 whole entry): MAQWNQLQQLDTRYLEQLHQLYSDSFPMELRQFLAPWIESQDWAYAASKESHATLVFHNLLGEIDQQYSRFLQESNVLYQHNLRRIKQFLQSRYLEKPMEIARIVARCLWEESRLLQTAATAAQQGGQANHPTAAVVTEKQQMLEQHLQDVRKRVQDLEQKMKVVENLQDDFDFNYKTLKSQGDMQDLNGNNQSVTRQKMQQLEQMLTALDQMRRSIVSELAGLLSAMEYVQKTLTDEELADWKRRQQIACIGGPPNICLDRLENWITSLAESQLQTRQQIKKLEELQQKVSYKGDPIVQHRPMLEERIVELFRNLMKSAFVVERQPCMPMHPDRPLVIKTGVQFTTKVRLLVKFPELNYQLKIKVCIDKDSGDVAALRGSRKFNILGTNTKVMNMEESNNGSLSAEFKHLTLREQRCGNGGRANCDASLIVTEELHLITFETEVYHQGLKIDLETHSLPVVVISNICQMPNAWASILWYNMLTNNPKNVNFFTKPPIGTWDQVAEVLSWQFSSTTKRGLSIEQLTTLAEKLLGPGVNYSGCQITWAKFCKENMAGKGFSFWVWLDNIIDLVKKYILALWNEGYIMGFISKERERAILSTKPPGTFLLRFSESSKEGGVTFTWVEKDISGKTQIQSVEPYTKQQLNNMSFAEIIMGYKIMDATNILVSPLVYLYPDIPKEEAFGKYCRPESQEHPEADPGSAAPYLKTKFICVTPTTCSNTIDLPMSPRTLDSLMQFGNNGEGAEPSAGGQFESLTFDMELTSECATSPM

IC50	Compound
2.4 µM	C/C=C(\C)C(=O)OCC1=C2/C(=C\[C@@]3(C)CC[C@](O)(O3)[C@H](C)C[C@@H]2O)OC1=O
4.1 µM	C/C=C(\C)C(=O)O[C@H]1C[C@@H](C)[C@]2(OC)CC[C@](C)(/C=C3/OC(=O)C(COC(C)=O)=C31)O2 [Vernolide-B]
